Bioassay records: PubChem, several laboratories
HSF1 inh = HSF1 inhibitors in luciferase reporter cells, primary screen, cell-based, NIH3T3, luminescence; NIH3T3-HGL HSE-luciferase, MG132-induced, luminescence 8 h; stronger effect = lower value; activity change, negative = inhibition, % at 7.5 µM (by protocol); 0.77% of 300,000 active; AID 2098, 2009;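 active = more than half of replicate wells show activity change below -50%, luminescence cut by over half; inconclusive = some wells, but at most half, below -50%; inactive = no replicate well below -50%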;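 also: luciferase reports HSF-1 transcriptional activity via heat shock element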
HCV NS3 hel inh = inhibitors of HCV NS3 helicase, primary screen, biochemical, Cy5 molecular beacon fluorescence; AID 1800, 2009; Hepatitis C virus NS3 helicase; 0.56% of 290,000 active; inhibition, % at 10.9 µM; NS3 helicase DNA unwinding;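 active = inhibition above the mean of all tested compounds plus 3 SD, set per campaign, cut at about 35% in these data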
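Material: hepatitis C virus NS3 helicase domain fragment enzyme; measured by: Cy5 fluorescence, 0 and 60 min reads; control set: DMSO and thioflavine S; incubation: 60 min unwinding reaction at 25 °C after ATP addition; read-out basis: % inhibition from 60/0 min fluorescence ratio, DMSO 0%, thioflavine S 100%; repeats: singlicate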
HSP90 inh = HSP90 inhibitors, primary screen, cell lysate, luminescence; 0.91% of 290,000 active; Rabbit reticulocyte lysate, luciferase refolding luminescence, 3 h; inhibition, % at 5.6 µM; Heat shock protein HSP 90 (rabbit reticulocyte lysate; luciferase refolding); AID 1789, 2009;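 active = inhibition above the screen-wide mean plus 3 SD, computed separately per campaign, cut at about 16% in these data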;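 also: inhibitors lower the luminescence because luciferase stays unfolded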
Hep lipid drop = inhibitors of hepatocyte lipid droplet formation, primary screen, imaging, high-throughput imaging, BODIPY stain. AML12 mouse hepatocytes, oleate lipid droplets. inhibition, % at 6.5 µM. 0.4% of 240,000 active;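 active = lipid droplet intensity inhibited by at least 50%, with more than 500 cells counted; inconclusive = wells with under 300 cells, treated as cytotoxic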
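Material – mouse AML12 hepatocyte cell line, fixed after treatment · Compound dosing – one dose, 6.5 µM compound · Times – compound with oleate, overnight · Measured by – Image-based BODIPY and DAPI two-channel analysis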
HSF-1 act = HSF-1 activators, primary screen, NIH3T3-HGL cells, MG132 stress, luminescence, single point; NIH3T3-HGL HSF-1 luciferase reporter, 8 h; 100% = twice DMSO control signal; activation, % at 9 µM; 1.7% of 300,000 active; AID 504408, 2011;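 active = mean replicate activation of at least 50% with a set share of replicates each reaching 50%; inconclusive = only one of those two conditions met; inactive = mean below 50% and too few replicates reaching it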
HSP90 confirm = HSP90 inhibitors, confirmation, cell lysate, luminescence | AID 1846, 2009 | shares compounds with HSP90 inh | 64% of 2,300 active | rabbit reticulocyte lysate, luciferase refolding luminescence, 3 h | inhibition, % at 5.9 µM; in the data active = inhibition above about 18%
FLuc counter = firefly luciferase inhibitors, HSP90 counter-screen, confirmation, artefact control for HSP90 inhibitor project, biochemical, luminescence, triplicate | shares compounds with HSP90 inh | purified native firefly luciferase | inhibition, % at 5.9 µM | 48% of 2,300 active | AID 1847, 2009;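 active = inhibition above the mean inhibition of all tested sample wells plus 3 SD, cut at about 10% in these data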
Target sequence (P08659 whole entry, looked up): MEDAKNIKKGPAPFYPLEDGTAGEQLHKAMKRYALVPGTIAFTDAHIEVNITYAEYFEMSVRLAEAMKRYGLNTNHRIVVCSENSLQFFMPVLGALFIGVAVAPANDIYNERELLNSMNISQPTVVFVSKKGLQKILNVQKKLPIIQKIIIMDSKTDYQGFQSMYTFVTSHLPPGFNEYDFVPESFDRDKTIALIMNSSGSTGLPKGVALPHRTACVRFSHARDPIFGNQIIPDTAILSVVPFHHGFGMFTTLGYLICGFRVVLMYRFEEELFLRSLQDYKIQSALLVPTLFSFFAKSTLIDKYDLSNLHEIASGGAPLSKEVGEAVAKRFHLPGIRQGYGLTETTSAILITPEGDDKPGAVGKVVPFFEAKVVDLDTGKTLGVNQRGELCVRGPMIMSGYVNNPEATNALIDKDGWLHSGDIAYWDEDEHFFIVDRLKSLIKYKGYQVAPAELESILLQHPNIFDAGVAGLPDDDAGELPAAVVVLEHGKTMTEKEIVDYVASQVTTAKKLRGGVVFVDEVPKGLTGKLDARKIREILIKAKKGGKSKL
Numbers stand for hits; n = inactive; u = inconclusive; x = no result given. Shown are actives, neighbours in structure and some others; about 3.8% of the full set was active somewhere.

SMILES	HSF1 inh	HCV NS3 hel inh	HSP90 inh	Hep lipid drop	HSF-1 act	HSP90 confirm	FLuc counter
CC1CCN(c2ccc(-c3cccc(NC(=O)C(F)(F)F)c3)nn2)CC1	-82	n	19	n	n	56	n
S=c1[nH]nc(C2CCCCC2)o1	n	n	n	n	n	x	x
COc1ccc(S(=O)(=O)N2CC(C)OC(C)C2)cc1C(=O)N1CCCCC1 (centres undefined)	n	n	n	n	n	x	x
COc1ccccc1NC(=O)c1ccc(COc2ccc3c(c2)CCC3)cc1	n	n	n	n	n	x	x
Cc1ccc(-c2nnc(SCC(=O)Nc3ccccc3F)o2)cc1	-54	n	54	x	n	31	29
CN1Cc2sc(NC(=S)NC(=O)c3ccccc3)c(C#N)c2CC1(C)C	-77	n	17	n	n	31	15
CC1Cc2cc(/C(O)=C3/C(=O)C(=O)N(CCN4CCOCC4)C3c3cccc(O)c3)ccc2O1 (centres undefined)	n	n	18.4	n	n	18.4	n
CCOc1ccc(OCc2cccc(C(=O)N3CCCC3)c2)cc1	-51	n	21	n	n	30	26
C[C@H](NC(=O)c1ccccc1)C(=O)N1CCN(c2ccccc2)CC1	n	n	n	n	n	x	x
O=C(Nc1cccc(O)c1)c1cc(-c2ccc3c(c2)OCO3)on1	n	n	68	n	n	92	85
CCC(=O)Nc1cccc(-c2ccc(N3CCC(C)CC3)nn2)c1	n	n	33	n	n	66	45
CCOc1ccc(C(=O)OCC(=O)NCc2ccco2)cc1OCC	n	n	31	x	n	n	n
O=C(Cn1ncc(N2CCOCC2)c(Cl)c1=O)c1ccc(Cl)cc1	n	n	n	n	n	x	x
Cc1ccc(NC2c3ncccc3C(=O)N2C2CCCCC2)cc1C (centres undefined)	n	n	n	n	n	x	x
COC(=O)CN1C(c2ccc(OC)cc2)=Nc2ccc(Cl)cc2C1c1ccccc1 (centres undefined)	n	n	n	n	n	x	x
CN(C)C=NC(=O)c1cc(C(=O)c2ccccc2Cl)c[nH]1	n	n	n	n	n	x	x
O=c1[nH]c(=S)[nH]c2sccc12	n	n	n	n	n	x	x
CC(=O)c1ccc(NC(=O)Cn2cnc(S(=O)(=O)N3CCCC3)c2)cc1	n	n	26	n	n	n	n
Cn1c2ccccc2c(=O)c2ccc(C#CC3(N)CCCCC3)cc21	n	n	34	n	n	30	n
CCOC(=O)c1ccc2[nH]c3c(c2c1)CCCC3O (centres undefined)	n	n	n	n	n	x	x
Cc1cc(/C=N/Nc2nc(N)ncc2[N+](=O)[O-])c(C)n1-c1ccccc1F	n	n	78	n	n	94	89
COc1ccc(C(=O)NCCc2ccccc2)cc1[N+](=O)[O-]	n	n	n	n	n	x	x
CCC(=O)NC1CCN(C(=S)NC)CC1	n	n	n	n	n	x	x
Cn1ncc(Br)c1N1C(=O)CCC1=O	n	n	n	n	n	x	x
COCCCNC(=O)c1ccccc1N(Cc1ccccc1)S(=O)(=O)c1ccccc1	n	n	n	n	n	x	x
SMILES	HSF1 inh	HCV NS3 hel inh	HSP90 inh	Hep lipid drop	HSF-1 act	HSP90 confirm	FLuc counter
CCS(=O)(=O)N1Cc2ccccc2CC1C(=O)N(C)CC(=O)Nc1cccc(F)c1 (centres undefined)	n	x	x	x	n	x	x
Cc1ccc(C2NC(=O)NC3=C2CCc2ccccc23)cc1 (centres undefined)	x	n	22.9	x	x	51.5	67.3
Cc1ccc(OCC(=O)NCCNC(=O)c2ccncc2)cc1	n	n	n	n	n	x	x
Oc1ccccc1-c1cc(-c2ccc3c(c2)OCCO3)n[nH]1	n	n	21	x	n	38	35
O=C(N/N=C/C(Br)=C/c1ccccc1)C1CC1	n	n	n	n	n	x	x
Cc1ccc(NC(=O)CCNC(=O)Cn2ccc3ccccc3c2=O)cc1F	n	n	44	n	n	26	23
